Out of some 220,000 compounds screened, about 560 (0.25%) were called active.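 How the source made its calls: active means inhibition at or above 40%; inactive means inhibition below 40%.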 Many of the other results were omitted from the sample, so actives are more common in it than they were.
The compounds below were run against Prothrombin (Homo sapiens) (UniProt P00734) (assay: human alpha-thrombin inhibitors, primary screen, counter-screen for coagulation protease inhibitor project, biochemical, 1536-well, fluorogenic AMC substrate (AID 1046;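 further: 0% = enzyme with no compound and 100% = wells without enzyme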)). Conditions: Boc-VPR-AMC fluorogenic substrate cleavage, at 5 µM, stronger effect = higher value.
Method in brief: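 System – human alpha-thrombin · Medium – pH 7.5 Tris (50 mM) with NaCl 150 mM, Tween 20 0.05% · Compound – single-point dosing at 5 µM, 0.2% DMSO · Incubation – enzyme reaction carried out at room temperature · Technique – fluorescence of released AMC, ex 355 nm, em 460 nm · Read-out basis – % inhibition of thrombin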

Compound | inhibition
Cc1cccc(NC(=S)Nc2ccc(Cl)c(Cl)c2)c1 | 0.05% (inactive)
CC(=O)c1sc2nc(SCC(=O)N3CCCCC3)[nH]c(=O)c2c1C | -2.78% (inactive)
Cc1cccc(NC(=S)NC23CN4CN(CN(C4)C2)C3)c1 | 53.8% (active)
CCOC(=O)c1nnn2c3ccccc3c(=O)n(C)c12 | -5.13% (inactive)
COC(=O)c1nc(NC(=O)c2ccc(C(C)(C)C)cc2)n[nH]1 | 58.9% (active)
CCN1CCN(CC(=O)c2cc(OC)c(OC)c(OC)c2)CC1 | 45.6% (active)
C=C(C)COc1ccc(-c2nc(N)ncc2-c2ccccc2OC)c(O)c1 | -2.7% (inactive)
CC(C)Oc1ccc(CCC(=O)NNC(=S)NCc2ccccc2)cc1 | 5.08% (inactive)
O=C(Nn1cnc2ccccc2c1=O)c1ccc([N+](=O)[O-])cc1Cl | 6.94% (inactive)
COC(=O)c1nc(NC(=O)c2ccc(F)cc2)n[nH]1 | 94.8% (active)
CCN1CC(CN(C)Cc2nc(-c3ccc(Cl)cc3)no2)CC1=O (stereo unspecified) | -8.96% (inactive)
COc1ccc(C(=O)Nc2ccc(F)cc2F)cc1 | -13.8% (inactive)
COc1ccc(C(C)=O)cc1CSc1nc2nc(C)cc(C)n2n1 | -1.59% (inactive)
CC1CN(S(=O)(=O)c2ccc(C(=O)NN3CCN(C)CC3)cc2)CC(C)O1 (stereo unspecified) | -9.4% (inactive)
CC1=C(C)CC(C(=O)NNC(=O)c2ccccc2O)C(C(=O)O)C1 (stereo unspecified) | -3.8% (inactive)
CCCN(CCC)S(=O)(=O)c1ccc(C(=O)NNC(=O)c2cc(OC)c(OC)c(OC)c2)cc1 | 2.82% (inactive)

Compound | inhibition
Nc1ccccc1Sc1cc(Cl)nnc1Cl | 14.4% (inactive)
C/C(=C/C(=O)N1CCN(C)CC1)C(=O)O | 103% (active)
S=c1[nH]nc(-c2ccncc2)n1/N=C/c1ccccc1Cl | -3.11% (inactive)
c1ccc(-c2nc(NCc3ccco3)c3ccccc3n2)cc1 | 3.14% (inactive)
CCCC/C(C)=N/NC(=O)NC1CCCCC1 | -6.13% (inactive)
COc1ccc(OC)c(-n2c(-c3ccn[nH]3)n[nH]c2=S)c1 | -4.83% (inactive)
CC1(OC(=O)CCc2ccccc2)C(=O)C=C2C=C(c3ccc(C#N)cc3)N(CCc3ccccn3)C=C2C1=O (stereo unspecified) | -12.4% (inactive)
CCO[C@@H]1OC(C(=O)NC2CC2)=C[C@H](C)[C@H]1CCCO | -5.9% (inactive)
CN1CCN(C(=O)C2C3C=CC(C3)C2C(=O)O)CC1 (stereo unspecified) | -0.84% (inactive)
COc1ccc(CN2CCC(c3nc4ccc(Cl)cc4[nH]3)CC2)cc1 | 1.55% (inactive)
COc1ccc(-c2nn(C)c(=O)c3ccccc23)cc1NC(=O)COc1ccccc1 | 3.07% (inactive)
OCCC#Cc1ccc(CN2CCN(Cc3ccsc3)C(CCO)C2)cc1 (stereo unspecified) | -1.75% (inactive)
C/C(=N\NC(=O)CSc1nc2ccccc2c(=O)n1-c1ccccc1C)c1cccs1 | 0.36% (inactive)
CS(=O)(=O)n1nc(-c2ccco2)nc1N | 1.66% (inactive)
CCCC(=O)OCC(=O)Nc1cc(Cl)ccc1[N+](=O)[O-] | -3.57% (inactive)

Source: PubChem BioAssay AID1046 (PCMD, 2008)
